The values below come from the M2OR odorant receptor database.
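Further: active if original authors judged signal statistically different from baseline.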

One test addresses T1, OR51E1 (Homo sapiens) (UniProt Q8TCB6).
T1 sequence (whole entry): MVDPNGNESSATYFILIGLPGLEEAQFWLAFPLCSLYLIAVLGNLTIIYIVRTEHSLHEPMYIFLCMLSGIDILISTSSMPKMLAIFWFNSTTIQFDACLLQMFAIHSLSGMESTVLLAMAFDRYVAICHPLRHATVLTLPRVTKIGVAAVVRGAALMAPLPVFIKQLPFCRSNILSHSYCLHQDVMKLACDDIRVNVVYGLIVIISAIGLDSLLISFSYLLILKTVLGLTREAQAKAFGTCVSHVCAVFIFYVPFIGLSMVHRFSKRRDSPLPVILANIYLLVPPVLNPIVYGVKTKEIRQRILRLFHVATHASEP
As to conditions: stereoisomer not certain. Summed up: (§1)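 Whether a receptor–molecule pair is responsive (active) rests on the original authors' judgment that its measured signal was statistically different from baseline. Pairs without that judgment are non-responsive (inactive). Sources used varied assay methods, commonly transient luciferase assays in mammalian cell lines.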
As for `CCCCCCCCCS`, the “odorant receptor agonist call” value was “inactive”.

Turning to `CCCCCCCO`, the “odorant receptor agonist call” value is “inactive”.

Turning to `CCOC(=O)C(C)C`, the “odorant receptor agonist call” value is “inactive”.

On to `CCCCCCCC(C)=O`, for which the “odorant receptor agonist call” value is “inactive”.

Regarding `CCC(=O)C(=O)CC`, the “odorant receptor agonist call” value was “inactive”.

On to `CCCCC(C)=O`, for which the “odorant receptor agonist call” value was “inactive”.

`CCCCOC(=O)C(C)OC(=O)CCC` (stereo unspecified): the “odorant receptor agonist call” value was “active”.

For `COc1cc(C(=O)O)ccc1O`, the “odorant receptor agonist call” value was “inactive”.

As to `CC(=O)Oc1ccccc1`, the “odorant receptor agonist call” value is “inactive”.

On to `CC(=O)OCC=C(C)C`, for which the “odorant receptor agonist call” value is “inactive”.

As for `c1ccccc1`, the “odorant receptor agonist call” value was “inactive”.

With `CCCCCCCCCC(=O)[O-].[H+]`, the “odorant receptor agonist call” value was “inactive”.

Turning to `CCCCCCOC(C)=O`, the “odorant receptor agonist call” value is “inactive”.

As for `CC12CCC(CC1=O)C2(C)C` (stereo unspecified), the “odorant receptor agonist call” value was “inactive”.

In the case of `CCCCC(=O)CC`, the “odorant receptor agonist call” value was “inactive”.

Regarding `O=C1CCOc2ccccc21`, the “odorant receptor agonist call” value was “inactive”.

As to `CCCCCOC(=O)CCCCC`, the “odorant receptor agonist call” value is “inactive”.

As to `CCCCCC=O`, the “odorant receptor agonist call” value was “inactive”.

Regarding `CCCCCCCCCO`, the “odorant receptor agonist call” value is “inactive”.

Turning to `CCCCCCC(C)=O`, the “odorant receptor agonist call” value is “inactive”.

For `C=C(C)C1CCC(C)C(=O)C1` (stereo unspecified), the “odorant receptor agonist call” value was “inactive”.

As for `CCCCCC1=C(C)CCC1=O`, the “odorant receptor agonist call” value was “inactive”.

On to `CCCCCCCCS`, for which the “odorant receptor agonist call” value is “inactive”.

Regarding `CCCCCCCCCCO`, the “odorant receptor agonist call” value is “inactive”.

On to `CC(C)=CCCC(C)CCO` (stereo unspecified), for which the “odorant receptor agonist call” value was “inactive”.

With `CCCCCCO`, the “odorant receptor agonist call” value is “inactive”.

Regarding `CCCC(=O)C(C)=O`, the “odorant receptor agonist call” value is “inactive”.

`CCCC(C)=O`: the “odorant receptor agonist call” value is “inactive”.

Consider `CCCCOC=O`, for which the “odorant receptor agonist call” value was “inactive”.

For the compound `O=C(c1ccccc1)c1ccccc1`, the “odorant receptor agonist call” value was “inactive”.

Consider `CCCCCO`, for which the “odorant receptor agonist call” value was “inactive”.

In the case of `CCC(C(=O)O)c1ccccc1` (stereo unspecified), the “odorant receptor agonist call” value was “inactive”.

The next test has as its target T2, OR51E2 (Homo sapiens) (UniProt Q9H255).
T2 sequence (whole entry): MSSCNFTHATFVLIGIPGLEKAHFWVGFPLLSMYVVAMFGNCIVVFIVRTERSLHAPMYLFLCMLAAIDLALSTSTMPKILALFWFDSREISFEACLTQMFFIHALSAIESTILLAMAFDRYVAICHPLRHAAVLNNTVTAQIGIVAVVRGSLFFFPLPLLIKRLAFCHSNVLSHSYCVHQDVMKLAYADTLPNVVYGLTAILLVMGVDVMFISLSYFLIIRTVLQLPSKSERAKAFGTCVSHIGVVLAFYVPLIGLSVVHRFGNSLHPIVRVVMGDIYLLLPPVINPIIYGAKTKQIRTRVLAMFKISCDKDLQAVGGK
The note with it: stereoisomer not certain. The method in brief: as §1
As for `CCCCCCCCCS`, the “odorant receptor agonist call” value was “inactive”.

For the compound `CCCCCCCO`, the “odorant receptor agonist call” value is “inactive”.

Consider `CCOC(=O)C(C)C`, for which the “odorant receptor agonist call” value was “inactive”.

For the compound `CCCCCCCC(C)=O`, the “odorant receptor agonist call” value is “inactive”.

As for `CCC(=O)C(=O)CC`, the “odorant receptor agonist call” value is “inactive”.

As to `CCCCC(C)=O`, the “odorant receptor agonist call” value was “inactive”.

As for `CCCCOC(=O)C(C)OC(=O)CCC` (stereo unspecified), the “odorant receptor agonist call” value was “inactive”.

As to `COc1cc(C(=O)O)ccc1O`, the “odorant receptor agonist call” value was “inactive”.

Take `CCCCC(=O)O`: the “odorant receptor agonist call” value was “inactive”.

For the compound `CC(=O)Oc1ccccc1`, the “odorant receptor agonist call” value was “inactive”.

Regarding `CC(=O)OCC=C(C)C`, the “odorant receptor agonist call” value was “inactive”.

For the compound `c1ccccc1`, the “odorant receptor agonist call” value was “inactive”.

For `CCCCCCCCCC(=O)[O-].[H+]`, the “odorant receptor agonist call” value is “inactive”.

Take `CCCCCCOC(C)=O`: the “odorant receptor agonist call” value is “inactive”.

With `CC12CCC(CC1=O)C2(C)C` (stereo unspecified), the “odorant receptor agonist call” value was “inactive”.

Take `CCCCC(=O)CC`: the “odorant receptor agonist call” value was “inactive”.

For `O=C1CCOc2ccccc21`, the “odorant receptor agonist call” value was “inactive”.

With `CCCCCOC(=O)CCCCC`, the “odorant receptor agonist call” value is “inactive”.

For the compound `CCCCCC=O`, the “odorant receptor agonist call” value was “inactive”.

For the compound `CCCCCCCCCO`, the “odorant receptor agonist call” value was “inactive”.

On to `CCCCCCC(C)=O`, for which the “odorant receptor agonist call” value was “inactive”.

For the compound `C=C(C)C1CCC(C)C(=O)C1` (stereo unspecified), the “odorant receptor agonist call” value was “inactive”.

With `CCCCCC1=C(C)CCC1=O`, the “odorant receptor agonist call” value was “inactive”.

As for `CCCCCCCCS`, the “odorant receptor agonist call” value was “inactive”.

As to `CCCCCCCCCCO`, the “odorant receptor agonist call” value was “inactive”.

`CC(C)=CCCC(C)CCO` (stereo unspecified): the “odorant receptor agonist call” value was “inactive”.

With `CCCCCCO`, the “odorant receptor agonist call” value is “inactive”.

Turning to `CCCC(=O)C(C)=O`, the “odorant receptor agonist call” value is “inactive”.

Consider `CCCC(C)=O`, for which the “odorant receptor agonist call” value was “inactive”.

As for `CCCCOC=O`, the “odorant receptor agonist call” value is “inactive”.

For the compound `O=C(c1ccccc1)c1ccccc1`, the “odorant receptor agonist call” value is “inactive”.

In the case of `CC(=O)C=CC1=C(C)CCCC1(C)C`, the “odorant receptor agonist call” value was “inactive”.

As for `CCCCCO`, the “odorant receptor agonist call” value is “inactive”.

`CCC(C(=O)O)c1ccccc1` (stereo unspecified): the “odorant receptor agonist call” value is “inactive”.
